Assay results published in the M2OR odorant receptor database.
Numbering of substitutions follows the chain as printed.

Experiments:
Details in all cases: stereoisomer not certain
OR51B5 (Homo sapiens) = molecular target: T1, OR51B5 (Homo sapiens) (UniProt Q9H339)
T1 sequence (whole entry): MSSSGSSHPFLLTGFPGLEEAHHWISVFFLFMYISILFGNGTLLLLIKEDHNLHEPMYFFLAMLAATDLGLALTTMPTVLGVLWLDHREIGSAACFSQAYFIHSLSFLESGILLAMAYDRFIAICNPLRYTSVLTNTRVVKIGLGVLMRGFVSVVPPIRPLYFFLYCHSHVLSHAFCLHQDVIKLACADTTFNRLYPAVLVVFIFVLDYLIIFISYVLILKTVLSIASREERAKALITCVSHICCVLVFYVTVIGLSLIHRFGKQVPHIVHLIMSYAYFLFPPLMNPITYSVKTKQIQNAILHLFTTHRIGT
Procedure, shortened: (§1)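 Transient luciferase assays in mammalian cell lines were common, though methods varied by source. The values come from published papers and their supplementary material, with extra details from the original authors when needed. Responsive refers to a measured signal the original authors judged statistically different from baseline, and non-responsive (inactive) to the remainder.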

OR4S2 (Homo sapiens) = molecular target: T2, OR4S2 (Homo sapiens) (UniProt Q8NH73)
T2 sequence (whole entry): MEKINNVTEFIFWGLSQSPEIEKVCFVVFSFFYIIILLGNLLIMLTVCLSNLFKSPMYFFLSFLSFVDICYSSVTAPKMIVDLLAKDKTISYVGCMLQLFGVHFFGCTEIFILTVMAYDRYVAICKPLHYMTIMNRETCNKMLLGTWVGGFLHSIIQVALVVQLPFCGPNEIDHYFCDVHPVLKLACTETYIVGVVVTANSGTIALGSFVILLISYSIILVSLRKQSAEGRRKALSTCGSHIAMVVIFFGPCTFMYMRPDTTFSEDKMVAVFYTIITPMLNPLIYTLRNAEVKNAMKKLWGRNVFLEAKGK
Procedure, shortened: as §1

OR4X1 (Homo sapiens) = molecular target: T3, OR4X1 (Homo sapiens) (UniProt Q8NH49)
T3 sequence (whole entry): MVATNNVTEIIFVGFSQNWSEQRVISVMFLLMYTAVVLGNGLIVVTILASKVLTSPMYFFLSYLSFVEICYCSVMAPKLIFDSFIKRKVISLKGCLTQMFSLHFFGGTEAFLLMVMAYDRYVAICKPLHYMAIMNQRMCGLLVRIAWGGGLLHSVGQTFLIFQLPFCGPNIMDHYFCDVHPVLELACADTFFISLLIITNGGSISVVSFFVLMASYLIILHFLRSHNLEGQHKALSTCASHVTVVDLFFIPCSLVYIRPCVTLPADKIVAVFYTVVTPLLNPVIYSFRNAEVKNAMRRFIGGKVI
Procedure, shortened: as §1

OR4X2 (Homo sapiens) = molecular target: T4, OR4X2 (Homo sapiens) (UniProt Q8NGF9)
T4 sequence (whole entry): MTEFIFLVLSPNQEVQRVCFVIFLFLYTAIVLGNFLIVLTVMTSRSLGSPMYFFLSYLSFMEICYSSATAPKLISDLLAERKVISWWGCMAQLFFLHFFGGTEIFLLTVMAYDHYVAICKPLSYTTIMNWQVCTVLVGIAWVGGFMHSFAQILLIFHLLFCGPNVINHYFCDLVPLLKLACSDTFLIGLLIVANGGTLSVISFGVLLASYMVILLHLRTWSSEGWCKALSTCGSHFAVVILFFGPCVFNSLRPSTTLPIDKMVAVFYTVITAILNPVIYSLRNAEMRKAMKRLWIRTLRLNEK
Procedure, shortened: as §1

OR51A2 (Homo sapiens) = molecular target: T5, OR51A2 (Homo sapiens) (UniProt Q8NGJ7)
T5 sequence (whole entry): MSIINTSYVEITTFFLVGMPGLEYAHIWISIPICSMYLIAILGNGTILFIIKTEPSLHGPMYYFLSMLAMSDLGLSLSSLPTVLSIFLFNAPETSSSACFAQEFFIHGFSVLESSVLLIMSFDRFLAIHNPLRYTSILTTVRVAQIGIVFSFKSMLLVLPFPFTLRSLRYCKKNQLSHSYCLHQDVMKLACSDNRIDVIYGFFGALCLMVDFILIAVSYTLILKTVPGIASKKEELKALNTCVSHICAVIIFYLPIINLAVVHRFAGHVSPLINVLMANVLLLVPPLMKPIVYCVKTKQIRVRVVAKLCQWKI
Procedure, shortened: as §1

OR51A4 (Homo sapiens) = molecular target: T6, OR51A4 (Homo sapiens) (UniProt Q8NGJ6)
T6 sequence (whole entry): T5 sequence (whole entry) with G59E, T94I, S97N, S167N, P227L, E235Q, G267R, M288T, K289N, W311R
Procedure, shortened: as §1

OR51A7 (Homo sapiens) = molecular target: T7, OR51A7 (Homo sapiens) (UniProt Q8NH64)
T7 sequence (whole entry): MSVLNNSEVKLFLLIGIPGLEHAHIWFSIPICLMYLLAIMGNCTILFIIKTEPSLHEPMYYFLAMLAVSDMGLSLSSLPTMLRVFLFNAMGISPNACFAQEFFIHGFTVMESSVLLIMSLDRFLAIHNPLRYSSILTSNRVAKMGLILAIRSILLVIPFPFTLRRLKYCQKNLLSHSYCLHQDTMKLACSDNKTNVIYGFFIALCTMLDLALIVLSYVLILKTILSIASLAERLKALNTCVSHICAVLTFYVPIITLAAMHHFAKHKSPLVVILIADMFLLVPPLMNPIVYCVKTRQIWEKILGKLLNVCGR
Procedure, shortened: as §1

OR51B2 (Homo sapiens) = molecular target: T8, OR51B2 (Homo sapiens) (UniProt Q9Y5P1)
T8 sequence (whole entry): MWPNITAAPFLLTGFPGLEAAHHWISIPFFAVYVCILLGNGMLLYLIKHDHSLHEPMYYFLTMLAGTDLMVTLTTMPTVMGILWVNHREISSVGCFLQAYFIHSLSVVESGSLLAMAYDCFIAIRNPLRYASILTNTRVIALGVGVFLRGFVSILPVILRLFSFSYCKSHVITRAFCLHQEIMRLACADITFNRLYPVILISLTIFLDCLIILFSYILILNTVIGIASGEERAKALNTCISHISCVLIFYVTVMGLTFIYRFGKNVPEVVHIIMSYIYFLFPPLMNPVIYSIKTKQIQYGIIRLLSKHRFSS
Procedure, shortened: as §1

OR51B4 (Homo sapiens) = molecular target: T9, OR51B4 (Homo sapiens) (UniProt Q9Y5P0)
T9 sequence (whole entry): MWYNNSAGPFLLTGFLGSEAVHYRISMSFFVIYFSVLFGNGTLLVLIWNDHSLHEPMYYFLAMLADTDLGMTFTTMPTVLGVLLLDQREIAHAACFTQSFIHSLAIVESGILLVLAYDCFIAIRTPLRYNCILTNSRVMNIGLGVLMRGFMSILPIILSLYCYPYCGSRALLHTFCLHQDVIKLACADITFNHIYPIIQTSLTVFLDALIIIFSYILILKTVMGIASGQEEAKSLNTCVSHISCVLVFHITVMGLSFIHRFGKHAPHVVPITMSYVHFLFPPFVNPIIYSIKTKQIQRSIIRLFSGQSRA
Procedure, shortened: as §1

OR51B6 (Homo sapiens) = molecular target: T10, OR51B6 (Homo sapiens) (UniProt Q9H340)
T10 sequence (whole entry): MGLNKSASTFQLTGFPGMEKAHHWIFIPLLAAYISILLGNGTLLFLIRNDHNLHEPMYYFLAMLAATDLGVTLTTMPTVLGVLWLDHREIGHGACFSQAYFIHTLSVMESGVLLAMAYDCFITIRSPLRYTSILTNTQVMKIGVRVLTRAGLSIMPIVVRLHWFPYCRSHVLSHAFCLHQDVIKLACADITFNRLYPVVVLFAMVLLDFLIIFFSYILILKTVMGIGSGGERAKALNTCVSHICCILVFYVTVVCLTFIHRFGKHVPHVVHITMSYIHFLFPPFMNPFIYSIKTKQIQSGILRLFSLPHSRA
Procedure, shortened: as §1

OR51D1 (Homo sapiens) = molecular target: T11, OR51D1 (Homo sapiens) (UniProt Q8NGF3)
T11 sequence (whole entry): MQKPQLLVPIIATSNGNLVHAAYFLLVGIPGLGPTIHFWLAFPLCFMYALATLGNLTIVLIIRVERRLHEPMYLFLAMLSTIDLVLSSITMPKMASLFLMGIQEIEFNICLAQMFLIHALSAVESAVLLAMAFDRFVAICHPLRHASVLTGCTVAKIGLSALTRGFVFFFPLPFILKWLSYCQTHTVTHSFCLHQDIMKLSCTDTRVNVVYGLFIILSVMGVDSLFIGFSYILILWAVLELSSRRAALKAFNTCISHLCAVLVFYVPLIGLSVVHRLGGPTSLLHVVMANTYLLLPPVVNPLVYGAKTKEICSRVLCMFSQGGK
Procedure, shortened: as §1

OR51E1 (Homo sapiens) = molecular target: T12, OR51E1 (Homo sapiens) (UniProt Q8TCB6)
T12 sequence (whole entry): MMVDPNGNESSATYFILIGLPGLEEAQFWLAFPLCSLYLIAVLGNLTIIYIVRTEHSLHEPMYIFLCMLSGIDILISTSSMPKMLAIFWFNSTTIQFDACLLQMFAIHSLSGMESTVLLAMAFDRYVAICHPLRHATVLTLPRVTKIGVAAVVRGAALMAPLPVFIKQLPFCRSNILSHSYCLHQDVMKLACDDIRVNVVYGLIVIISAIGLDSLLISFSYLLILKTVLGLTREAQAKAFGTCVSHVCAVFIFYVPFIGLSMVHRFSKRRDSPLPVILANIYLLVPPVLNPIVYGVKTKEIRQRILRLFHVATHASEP
Procedure, shortened: as §1

OR51E2 (Homo sapiens) = molecular target: T13, OR51E2 (Homo sapiens) (UniProt Q9H255)
T13 sequence (whole entry): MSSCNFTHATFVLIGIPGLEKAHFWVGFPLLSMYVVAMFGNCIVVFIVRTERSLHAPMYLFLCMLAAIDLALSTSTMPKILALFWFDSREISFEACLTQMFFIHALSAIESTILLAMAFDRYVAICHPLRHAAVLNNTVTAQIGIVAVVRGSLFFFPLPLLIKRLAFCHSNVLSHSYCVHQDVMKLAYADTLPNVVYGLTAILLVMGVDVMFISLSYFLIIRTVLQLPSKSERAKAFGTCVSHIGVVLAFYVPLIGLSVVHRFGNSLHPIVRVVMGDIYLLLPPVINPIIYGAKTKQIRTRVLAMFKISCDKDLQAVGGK
Procedure, shortened: as §1

OR51F2 (Homo sapiens) = molecular target: T14, OR51F2 (Homo sapiens) (UniProt Q8NH61)
T14 sequence (whole entry): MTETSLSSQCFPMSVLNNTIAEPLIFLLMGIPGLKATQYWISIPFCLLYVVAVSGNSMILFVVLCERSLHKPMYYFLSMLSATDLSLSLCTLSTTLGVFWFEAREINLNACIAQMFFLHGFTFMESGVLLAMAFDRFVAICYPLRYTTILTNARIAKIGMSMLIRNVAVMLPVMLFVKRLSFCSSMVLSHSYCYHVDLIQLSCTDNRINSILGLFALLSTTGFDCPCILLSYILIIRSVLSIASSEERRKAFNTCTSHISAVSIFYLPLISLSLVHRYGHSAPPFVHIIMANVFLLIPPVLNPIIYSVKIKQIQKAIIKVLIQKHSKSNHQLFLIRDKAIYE
Procedure, shortened: as §1

OR51G1 (Homo sapiens) = molecular target: T15, OR51G1 (Homo sapiens) (UniProt Q8NGK1)
T15 sequence (whole entry): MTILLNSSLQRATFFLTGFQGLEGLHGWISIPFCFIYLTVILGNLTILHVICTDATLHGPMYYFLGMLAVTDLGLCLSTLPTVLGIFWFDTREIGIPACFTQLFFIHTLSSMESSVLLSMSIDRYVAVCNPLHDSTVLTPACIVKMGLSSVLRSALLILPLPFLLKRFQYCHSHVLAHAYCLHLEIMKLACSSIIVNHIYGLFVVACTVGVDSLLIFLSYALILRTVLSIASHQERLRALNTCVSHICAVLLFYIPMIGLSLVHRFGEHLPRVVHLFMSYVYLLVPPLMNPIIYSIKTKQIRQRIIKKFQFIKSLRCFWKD
Procedure, shortened: as §1

OR51G2 (Homo sapiens) = molecular target: T16, OR51G2 (Homo sapiens) (UniProt Q8NGK0)
T16 sequence (whole entry): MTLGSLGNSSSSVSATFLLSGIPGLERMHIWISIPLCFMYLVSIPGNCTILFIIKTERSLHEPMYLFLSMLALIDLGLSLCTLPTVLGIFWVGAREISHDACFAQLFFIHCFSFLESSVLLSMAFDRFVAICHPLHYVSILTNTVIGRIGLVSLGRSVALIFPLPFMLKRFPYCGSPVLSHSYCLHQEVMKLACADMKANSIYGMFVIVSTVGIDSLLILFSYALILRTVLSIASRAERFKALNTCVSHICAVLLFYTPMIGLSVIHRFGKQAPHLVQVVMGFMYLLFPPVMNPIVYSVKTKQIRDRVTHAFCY
Procedure, shortened: as §1

OR51I1 (Homo sapiens) = molecular target: T17, OR51I1 (Homo sapiens) (UniProt Q9H343)
T17 sequence (whole entry): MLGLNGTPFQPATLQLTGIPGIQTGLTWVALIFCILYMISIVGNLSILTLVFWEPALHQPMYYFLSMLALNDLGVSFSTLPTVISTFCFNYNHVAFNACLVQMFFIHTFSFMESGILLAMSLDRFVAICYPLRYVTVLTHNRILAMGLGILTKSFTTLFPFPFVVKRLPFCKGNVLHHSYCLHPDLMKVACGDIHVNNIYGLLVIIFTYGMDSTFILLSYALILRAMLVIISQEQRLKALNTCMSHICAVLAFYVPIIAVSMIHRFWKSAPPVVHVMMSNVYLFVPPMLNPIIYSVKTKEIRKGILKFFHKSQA
Procedure, shortened: as §1

Measured: odorant receptor agonist call;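 further: active if original authors judged signal statistically different from baseline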

CCCCCCCC(=O)OCC
inactive: OR51B5 (Homo sapiens)

Cc1cnc(C)c(C)n1
inactive: all assays above
